The source of these data is ChEMBL document CHEMBL2413074, “Structure-based drug design using GPCR homology modeling: toward the discovery of novel selective CysLT2 antagonists” (Eur J Med Chem, 2013).

Molecules are shown by their SMILES.

What all share (type): functional, cell-based
Experiment [1] deals with T1, Cysteinyl leukotriene receptor 1 (Homo sapiens) (UniProt Q9Y271).
T1 sequence (whole entry): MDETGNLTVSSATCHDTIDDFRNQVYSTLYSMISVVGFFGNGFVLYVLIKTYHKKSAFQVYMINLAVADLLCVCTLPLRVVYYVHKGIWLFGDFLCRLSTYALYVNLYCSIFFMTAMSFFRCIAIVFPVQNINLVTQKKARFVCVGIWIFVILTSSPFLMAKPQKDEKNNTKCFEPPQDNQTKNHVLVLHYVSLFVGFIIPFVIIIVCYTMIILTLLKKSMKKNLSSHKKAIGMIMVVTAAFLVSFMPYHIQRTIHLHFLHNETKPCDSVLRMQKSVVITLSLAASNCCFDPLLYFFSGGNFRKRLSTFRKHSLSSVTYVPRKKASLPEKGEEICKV
Briefly: Antagonist activity at CysLT1 receptor (unknown origin) expressed in human dU937 cells assessed as reduction in LTD4-induced cytosolic free Ca2+ level at 1 uM after 30 mins by fluorescence assay relative to control.

The target of experiment [2] is T2, Cysteinyl leukotriene receptor 2 (Homo sapiens) (UniProt Q9NS75).
T2 sequence (whole entry): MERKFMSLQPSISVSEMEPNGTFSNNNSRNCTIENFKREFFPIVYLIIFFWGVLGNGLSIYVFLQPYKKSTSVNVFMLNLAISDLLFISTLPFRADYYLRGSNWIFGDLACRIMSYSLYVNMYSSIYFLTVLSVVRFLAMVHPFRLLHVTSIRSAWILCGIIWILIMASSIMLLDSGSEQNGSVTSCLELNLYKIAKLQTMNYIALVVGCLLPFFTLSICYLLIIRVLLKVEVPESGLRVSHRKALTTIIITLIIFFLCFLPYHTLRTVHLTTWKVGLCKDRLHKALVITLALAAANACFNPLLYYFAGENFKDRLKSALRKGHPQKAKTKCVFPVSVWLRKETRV
Put plainly: (§1) Antagonist activity at human recombinant CysLT2 receptor expressed in human HEK293 cells assessed as reduction in LTD4-induced cytosolic free Ca2+ level after 30 mins by fluorescence assay relative to control. The method, boiled down:
(§2)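 HEK293 cells stably transfected with pcDNA3.1(+)-hCysLT2 were grown at 37 °C in 5% CO2 and plated. After 24 h they were preincubated for 30 min in BSS with or without test compound. Cells were then stimulated with LTD4, with ATP as a positive stimulus. [Ca2+]i fluorescence was read at 37 °C (ex 485/em 525 nm). The response was taken as peak minus basal and expressed as % of BSS-only control.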

The target in experiment [3] is T3, Cysteinyl leukotriene receptor 2 (Homo sapiens, UniProt Q9NS75).
T3 sequence (Q9NS75 whole entry): T2 sequence (whole entry)
The experiment is described as §1. The method, boiled down: as §2

Experiment [4] deals with T2, Cysteinyl leukotriene receptor 2 (Homo sapiens). Briefly: Antagonist activity at human recombinant CysLT2 receptor expressed in human HEK293 cells assessed as reduction in LTD4-induced cytosolic free Ca2+ level at 1 uM after 30 mins by fluorescence assay relative to control. In a few lines:
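HEK293 cells stably transfected with pcDNA3.1(+)-hCysLT2 were grown at 37 °C in 5% CO2 and plated. After 24 h they were preincubated for 30 min in BSS with or without test compound. Cells were then stimulated with LTD4, with ATP as a positive stimulus. The response was taken as peak minus basal and expressed as % of BSS-only control.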

As to `CCCCCCCCCCCCOc1ccc(/C=C/C(=O)c2ccc(C(=O)O)cc2OCC(=O)O)cc1`, the inhibition in experiment [1] was 10.6%.
Same read-out and setting: next, `CCCCCCCCCCCCOc1ccc(/C=C/C(=O)c2cc(C(=O)O)ccc2OCC(=O)O)cc1`: 35.7%.
Consider `O=C(O)COc1ccc(C(=O)O)cc1C(=O)/C=C/c1ccc(OCCCCOc2ccc(Cl)cc2)cc1`, for which, in experiment [2], the Activity result was “Dose-dependent effect” and the Imax turned out to be 72.8%. Moreover, the IC50 in experiment [3] was 7.5 µM. The inhibition in experiment [1] was found to be 7%. In addition, the inhibition in experiment [4] came out at 44%.
For `N#CCOc1cc(C(=O)O)ccc1C(=O)/C=C/c1ccc(OCCCCOc2ccc(Cl)cc2)cc1`, the inhibition in experiment [4] amounted to 10.4%.
Consider `CCCCCCCCOc1ccc(/C=C/C(=O)c2ccc(C(=O)O)cc2OCC(=O)O)cc1`, for which, in experiment [1], the inhibition worked out at 8.6%.
For the compound `CCCCCCCCCCCCOc1cccc(/C=C/C(=O)c2cc(C(=O)O)ccc2OCC(=O)O)c1`, in experiment [2], the Activity result was “Dose-dependent effect” and the Imax amounted to 80.5%. Further, in experiment [3], the IC50 was 0.25 µM. Also, the inhibition in experiment [1] worked out at 4.8%. Also, the inhibition in experiment [4] came to 70.5%.

What is called inhibition is how much of the control response was suppressed. What is called IC50 is the midpoint of a concentration-inhibition curve.
